This passage reports residual activity and inhibition results from ChEMBL document CHEMBL1681705, “Optimisation of ITK inhibitors through successive iterative design cycles” (Bioorg Med Chem Lett, 2011).

The target of test [1] is T1, Ephrin type-B receptor 2 (Homo sapiens) (UniProt P29323).
T1 sequence (whole entry): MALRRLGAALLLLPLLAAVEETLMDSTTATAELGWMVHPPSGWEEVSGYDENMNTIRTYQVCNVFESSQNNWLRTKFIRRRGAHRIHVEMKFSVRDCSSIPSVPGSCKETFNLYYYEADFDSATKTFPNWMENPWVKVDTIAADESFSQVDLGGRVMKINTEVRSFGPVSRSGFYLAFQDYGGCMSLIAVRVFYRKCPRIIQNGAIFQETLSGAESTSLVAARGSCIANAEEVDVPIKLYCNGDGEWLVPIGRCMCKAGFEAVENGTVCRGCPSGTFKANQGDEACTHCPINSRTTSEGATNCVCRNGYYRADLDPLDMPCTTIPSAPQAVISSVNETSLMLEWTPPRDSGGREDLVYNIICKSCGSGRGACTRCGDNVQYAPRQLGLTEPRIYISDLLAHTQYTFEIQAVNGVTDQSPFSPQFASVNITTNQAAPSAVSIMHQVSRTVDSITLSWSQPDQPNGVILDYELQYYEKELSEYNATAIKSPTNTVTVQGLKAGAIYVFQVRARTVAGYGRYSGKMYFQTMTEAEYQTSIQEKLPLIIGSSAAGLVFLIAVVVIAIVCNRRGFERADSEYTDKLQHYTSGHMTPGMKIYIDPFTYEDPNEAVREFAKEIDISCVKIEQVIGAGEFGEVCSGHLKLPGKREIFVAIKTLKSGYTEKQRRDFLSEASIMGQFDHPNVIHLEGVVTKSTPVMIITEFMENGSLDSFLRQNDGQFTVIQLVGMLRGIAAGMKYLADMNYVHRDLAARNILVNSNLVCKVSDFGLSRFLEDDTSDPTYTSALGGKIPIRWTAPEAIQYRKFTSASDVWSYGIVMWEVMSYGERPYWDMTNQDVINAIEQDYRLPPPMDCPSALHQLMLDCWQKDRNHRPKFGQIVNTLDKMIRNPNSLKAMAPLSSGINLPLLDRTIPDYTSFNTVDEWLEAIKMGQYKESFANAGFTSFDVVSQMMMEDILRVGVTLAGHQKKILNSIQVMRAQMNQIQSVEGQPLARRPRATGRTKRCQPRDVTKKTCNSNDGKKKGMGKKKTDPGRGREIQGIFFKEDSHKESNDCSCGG
Put plainly: Inhibition of EphB2 at 1 uM; values are per cent of control.

The target of test [2] is RAC-beta serine/threonine-protein kinase (Homo sapiens) (UniProt P31751). Briefly: Inhibition of PKBbeta at 1 uM; values are per cent of control.
For test [3], the target named is Tyrosine-protein kinase Yes (Homo sapiens) (UniProt P07947). Briefly: Inhibition of Yes at 0.1 uM; values are per cent of control.
The target of test [4] is Ribosomal protein S6 kinase alpha-4 (Homo sapiens) (UniProt O75676). Briefly: Inhibition of MSK2 at 1 uM. An outline of the steps:
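Single-point screen within a 108-kinase selectivity panel. Each kinase was tested with inhibitor at 0.1 and 1.0 micromolar, and activity was recorded as percent inhibition.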

Test [5] concerns the target Dual specificity mitogen-activated protein kinase kinase 1 (Homo sapiens) (UniProt Q02750). Put plainly: Inhibition of MEK1 at 1 uM; values are per cent of control.
In test [6] the target is Receptor tyrosine-protein kinase erbB-4 (Homo sapiens) (UniProt Q15303). Briefly: Inhibition of ErbB4 at 0.1 uM; values are per cent of control.
Test [7] deals with T2, Activin receptor type-1B (Homo sapiens) (UniProt P36896).
T2 sequence (whole entry): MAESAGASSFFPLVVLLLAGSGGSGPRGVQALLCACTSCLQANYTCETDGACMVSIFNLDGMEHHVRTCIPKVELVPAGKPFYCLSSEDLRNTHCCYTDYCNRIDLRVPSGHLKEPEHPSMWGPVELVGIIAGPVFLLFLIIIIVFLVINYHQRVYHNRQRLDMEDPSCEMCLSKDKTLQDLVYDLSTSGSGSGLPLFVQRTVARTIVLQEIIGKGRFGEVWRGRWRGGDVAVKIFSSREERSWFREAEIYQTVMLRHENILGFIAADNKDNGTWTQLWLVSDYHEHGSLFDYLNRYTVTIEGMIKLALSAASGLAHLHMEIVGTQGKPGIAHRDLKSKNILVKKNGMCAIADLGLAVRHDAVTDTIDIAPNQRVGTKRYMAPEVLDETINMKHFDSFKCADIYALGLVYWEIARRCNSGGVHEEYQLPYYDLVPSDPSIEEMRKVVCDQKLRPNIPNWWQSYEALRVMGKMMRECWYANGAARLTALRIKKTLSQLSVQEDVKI
Briefly: Inhibition of ALK4 at 1 uM; values are per cent of control.

Test [8] has as its target RAF proto-oncogene serine/threonine-protein kinase (Homo sapiens) (UniProt P04049). Briefly: Inhibition of c-RAF at 0.1 uM; values are per cent of control.
For test [9], the target named is T3, Aurora kinase A (Homo sapiens) (UniProt O14965).
T3 sequence (whole entry): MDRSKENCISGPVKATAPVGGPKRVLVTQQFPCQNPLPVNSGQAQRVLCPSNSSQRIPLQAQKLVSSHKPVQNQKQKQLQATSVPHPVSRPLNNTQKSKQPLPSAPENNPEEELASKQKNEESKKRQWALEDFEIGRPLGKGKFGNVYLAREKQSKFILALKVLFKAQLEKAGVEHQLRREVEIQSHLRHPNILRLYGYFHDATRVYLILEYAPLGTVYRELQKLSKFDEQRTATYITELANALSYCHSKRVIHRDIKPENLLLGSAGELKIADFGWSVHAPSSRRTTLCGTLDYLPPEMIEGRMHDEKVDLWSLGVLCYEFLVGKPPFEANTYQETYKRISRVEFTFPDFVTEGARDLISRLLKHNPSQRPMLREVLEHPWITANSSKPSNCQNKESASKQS
Put plainly: Inhibition of aurora-A at 1 uM; values are per cent of control.

Sequence of Dual specificity mitogen-activated protein kinase kinase 1 (Homo sapiens) (Q02750 whole entry): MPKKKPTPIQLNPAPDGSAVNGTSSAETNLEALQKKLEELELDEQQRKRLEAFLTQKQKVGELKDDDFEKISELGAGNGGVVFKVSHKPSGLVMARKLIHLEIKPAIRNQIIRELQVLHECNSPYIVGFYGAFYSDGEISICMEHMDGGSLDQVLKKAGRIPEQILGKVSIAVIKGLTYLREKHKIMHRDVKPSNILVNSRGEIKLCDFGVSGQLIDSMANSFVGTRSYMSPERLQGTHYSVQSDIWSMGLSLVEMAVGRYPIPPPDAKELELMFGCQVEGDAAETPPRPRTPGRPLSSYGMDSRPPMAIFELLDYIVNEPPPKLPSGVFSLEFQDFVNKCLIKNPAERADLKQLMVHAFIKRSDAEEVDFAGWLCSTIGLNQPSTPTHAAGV
Sequence of Receptor tyrosine-protein kinase erbB-4 (Homo sapiens) (Q15303 whole entry): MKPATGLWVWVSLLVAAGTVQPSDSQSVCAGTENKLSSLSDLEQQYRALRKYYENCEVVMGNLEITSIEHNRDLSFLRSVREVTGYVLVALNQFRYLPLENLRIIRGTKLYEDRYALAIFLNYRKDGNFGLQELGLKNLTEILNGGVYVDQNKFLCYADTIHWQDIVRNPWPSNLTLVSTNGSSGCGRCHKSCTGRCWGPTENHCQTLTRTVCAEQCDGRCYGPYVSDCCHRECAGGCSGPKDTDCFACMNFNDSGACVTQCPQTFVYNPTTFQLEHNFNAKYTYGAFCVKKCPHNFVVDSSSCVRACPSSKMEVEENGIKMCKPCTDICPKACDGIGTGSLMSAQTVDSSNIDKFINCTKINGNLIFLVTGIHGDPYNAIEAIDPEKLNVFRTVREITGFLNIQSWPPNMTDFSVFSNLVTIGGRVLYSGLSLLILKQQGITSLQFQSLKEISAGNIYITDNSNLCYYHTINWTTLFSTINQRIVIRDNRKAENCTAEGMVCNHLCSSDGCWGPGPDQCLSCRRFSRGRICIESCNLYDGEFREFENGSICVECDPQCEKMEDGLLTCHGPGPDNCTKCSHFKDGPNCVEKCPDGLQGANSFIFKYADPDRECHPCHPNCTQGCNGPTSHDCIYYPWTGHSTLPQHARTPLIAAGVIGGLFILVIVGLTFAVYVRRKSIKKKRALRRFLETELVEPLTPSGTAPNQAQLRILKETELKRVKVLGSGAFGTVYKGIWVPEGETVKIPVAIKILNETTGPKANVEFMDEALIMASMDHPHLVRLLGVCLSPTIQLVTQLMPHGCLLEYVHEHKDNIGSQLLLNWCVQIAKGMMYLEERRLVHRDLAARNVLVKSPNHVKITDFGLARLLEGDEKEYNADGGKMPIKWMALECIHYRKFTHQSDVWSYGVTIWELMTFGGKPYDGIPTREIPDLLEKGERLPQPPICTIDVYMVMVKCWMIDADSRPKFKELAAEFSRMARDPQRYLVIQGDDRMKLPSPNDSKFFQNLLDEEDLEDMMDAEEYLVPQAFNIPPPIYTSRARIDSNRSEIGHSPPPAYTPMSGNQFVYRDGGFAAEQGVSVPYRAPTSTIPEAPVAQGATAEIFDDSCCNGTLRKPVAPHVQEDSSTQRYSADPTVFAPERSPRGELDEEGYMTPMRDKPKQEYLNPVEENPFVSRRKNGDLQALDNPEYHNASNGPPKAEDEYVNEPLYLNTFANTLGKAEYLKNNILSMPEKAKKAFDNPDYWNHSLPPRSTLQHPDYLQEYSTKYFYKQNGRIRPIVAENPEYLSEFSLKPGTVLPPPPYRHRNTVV
Sequence of RAF proto-oncogene serine/threonine-protein kinase (Homo sapiens) (P04049 whole entry): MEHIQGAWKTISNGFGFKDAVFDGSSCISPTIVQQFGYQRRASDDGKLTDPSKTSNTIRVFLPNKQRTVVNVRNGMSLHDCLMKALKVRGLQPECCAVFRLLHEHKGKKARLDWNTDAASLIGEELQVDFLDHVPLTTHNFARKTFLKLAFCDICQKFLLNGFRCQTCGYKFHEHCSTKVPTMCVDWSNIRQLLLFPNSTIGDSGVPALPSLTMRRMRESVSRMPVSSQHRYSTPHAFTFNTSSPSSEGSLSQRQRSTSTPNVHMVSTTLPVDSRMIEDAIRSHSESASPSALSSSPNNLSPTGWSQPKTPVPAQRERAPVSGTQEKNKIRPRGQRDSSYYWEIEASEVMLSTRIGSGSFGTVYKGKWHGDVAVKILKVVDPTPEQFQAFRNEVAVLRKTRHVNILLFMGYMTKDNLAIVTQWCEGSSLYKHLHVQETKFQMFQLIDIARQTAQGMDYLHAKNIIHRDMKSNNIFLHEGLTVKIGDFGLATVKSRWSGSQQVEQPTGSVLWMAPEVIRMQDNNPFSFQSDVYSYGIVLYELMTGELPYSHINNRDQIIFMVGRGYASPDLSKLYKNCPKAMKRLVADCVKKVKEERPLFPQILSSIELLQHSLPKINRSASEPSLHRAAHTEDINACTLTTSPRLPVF
Sequence of RAC-beta serine/threonine-protein kinase (Homo sapiens) (P31751 whole entry): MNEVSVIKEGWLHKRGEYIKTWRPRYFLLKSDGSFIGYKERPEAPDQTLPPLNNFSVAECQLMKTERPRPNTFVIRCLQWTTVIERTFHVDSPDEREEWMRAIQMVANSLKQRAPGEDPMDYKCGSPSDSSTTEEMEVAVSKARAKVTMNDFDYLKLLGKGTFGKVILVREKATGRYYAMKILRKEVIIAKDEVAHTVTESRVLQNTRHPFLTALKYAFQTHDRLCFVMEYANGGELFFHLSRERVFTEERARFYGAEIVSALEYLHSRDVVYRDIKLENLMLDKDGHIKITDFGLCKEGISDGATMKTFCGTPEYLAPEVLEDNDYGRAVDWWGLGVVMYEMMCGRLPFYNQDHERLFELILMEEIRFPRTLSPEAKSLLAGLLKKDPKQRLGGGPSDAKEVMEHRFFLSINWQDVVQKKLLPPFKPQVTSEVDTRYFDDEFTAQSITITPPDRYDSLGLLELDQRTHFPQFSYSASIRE
Sequence of Ribosomal protein S6 kinase alpha-4 (Homo sapiens) (O75676 whole entry, looked up): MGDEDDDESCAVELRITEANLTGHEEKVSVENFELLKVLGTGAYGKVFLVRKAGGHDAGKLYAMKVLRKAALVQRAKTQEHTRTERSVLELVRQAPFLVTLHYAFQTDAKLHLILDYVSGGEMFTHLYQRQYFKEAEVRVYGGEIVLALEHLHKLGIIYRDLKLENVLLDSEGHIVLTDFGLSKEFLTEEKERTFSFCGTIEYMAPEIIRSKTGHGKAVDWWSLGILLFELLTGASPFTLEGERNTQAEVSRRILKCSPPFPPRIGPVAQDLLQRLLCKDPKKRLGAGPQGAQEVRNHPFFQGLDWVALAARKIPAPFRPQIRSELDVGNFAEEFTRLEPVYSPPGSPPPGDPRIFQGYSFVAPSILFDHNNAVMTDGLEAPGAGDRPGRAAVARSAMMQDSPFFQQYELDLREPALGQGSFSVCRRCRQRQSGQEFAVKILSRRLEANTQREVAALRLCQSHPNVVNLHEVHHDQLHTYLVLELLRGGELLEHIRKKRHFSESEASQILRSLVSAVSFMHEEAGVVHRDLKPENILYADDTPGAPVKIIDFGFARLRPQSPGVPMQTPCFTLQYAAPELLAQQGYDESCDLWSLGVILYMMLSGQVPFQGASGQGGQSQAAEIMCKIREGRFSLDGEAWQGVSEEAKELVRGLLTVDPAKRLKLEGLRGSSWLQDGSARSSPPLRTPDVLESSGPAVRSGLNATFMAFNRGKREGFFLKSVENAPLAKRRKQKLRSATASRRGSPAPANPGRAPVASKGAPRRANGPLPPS
Sequence of Tyrosine-protein kinase Yes (Homo sapiens) (P07947 2-543 limits assumed): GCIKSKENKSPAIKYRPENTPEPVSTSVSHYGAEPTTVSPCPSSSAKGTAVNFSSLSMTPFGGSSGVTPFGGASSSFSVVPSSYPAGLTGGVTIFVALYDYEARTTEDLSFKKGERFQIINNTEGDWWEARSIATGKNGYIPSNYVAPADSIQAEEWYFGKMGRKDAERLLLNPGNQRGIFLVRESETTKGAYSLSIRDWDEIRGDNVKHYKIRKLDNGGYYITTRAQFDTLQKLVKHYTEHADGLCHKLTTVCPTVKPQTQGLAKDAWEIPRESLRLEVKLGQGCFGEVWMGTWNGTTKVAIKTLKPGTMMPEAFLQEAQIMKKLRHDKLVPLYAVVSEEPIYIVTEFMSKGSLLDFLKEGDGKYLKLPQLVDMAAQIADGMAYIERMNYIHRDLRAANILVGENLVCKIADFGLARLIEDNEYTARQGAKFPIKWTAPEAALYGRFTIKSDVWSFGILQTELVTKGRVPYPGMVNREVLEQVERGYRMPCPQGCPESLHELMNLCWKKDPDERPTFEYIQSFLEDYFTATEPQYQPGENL

Consider `Cc1ccc2cc(-c3n[nH]c4ccc(NC5CCNC5)cc34)[nH]c2c1` (stereo not drawn), for which the residual activity in [1] turned out to be 74%; in test [2], 88%; in [3], 2%; in test [5] it was 13%; in test [6], 81%; in [7] it was 114%. In addition, the residual activity was determined as 92% in [8] and 0% in test [9]. Moreover, the inhibition (as a rule, the drop in the measured response relative to a control, in per cent) in test [4] worked out at 2%.

For the compound `Cc1ccc2cc(-c3n[nH]c4ccc(NC5CCN(Cc6ccccc6)CC5)cc34)[nH]c2c1`, the residual activity in test [1] is 75%; in [2] it was 85%; in [3], -2%; in test [5], 87%; in [6], 43%; in test [7] it was 103%. The residual activity is 101% in [8] and -7% in [9]. This compound yielded an inhibition in [4] of 91%.
